Reference: ChEMBL document CHEMBL1128256, “Synthesis, biological evaluation, and structure analysis of a series of new 1,5-anhydrohexitol nucleosides” (J Med Chem, 1995)

Tests used:
HEL [1] = assay: Tested for the inhibitory concentration required to reduce cytomegalovirus (CMV) strain AD-169 plaque formation by 50%.; format: functional, cell-based; conditions: Homo sapiens
Method in brief: (§1)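 Virus plaque formation assay in human embryonic lung (HEL) cells seeded in 96-well trays. Targets were TK+ VZV (Oka, YS), TK- VZV (07/1, YS/R) and CMV (AD169, Davis). Value is the concentration that reduces plaque number by 50%. Cytotoxicity in HEL cells was taken as the concentration that reduces cell growth by 50%.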

HEL [2] = assay: Tested for the inhibitory concentration required to reduce cytomegalovirus (CMV) strain Davis plaque formation by 50%.; format: functional, cell-based; conditions: Homo sapiens; method in brief: as §1
E6SM [3] = assay: Tested for the minimum inhibitory concentration required to reduce thymidine kinase deficient herpes simplex virus type 1 (TK- HSV-1) strain B2006 induced cytopathogenicity by 50%.; format: functional; conditions: Homo sapiens
Method in brief: (§2)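 Inhibition of virus-induced cytopathogenicity in human embryonic skin-muscle (E6SM) fibroblasts seeded in 96-well trays. Viruses were HSV-1 (KOS, F, McIntyre), TK- HSV-1 B2006, TK-/TK+ HSV-1 clinical isolate VMW-1837 and HSV-2 (G, 196, Lyons). […] MCC is the lowest concentration giving microscopically detectable alteration of normal cell morphology; highest concentration tested was 400 µg/mL.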

E6SM [4] = assay: Tested for the minimum inhibitory concentration required to reduce herpes simplex virus type 2 (HSV-2) strain G induced cytopathogenicity by 50%.; format: functional; conditions: Homo sapiens; method in brief: as §2
E6SM [5] = assay: Tested for the minimum inhibitory concentration required to reduce herpes simplex virus type 1 (HSV-1) strain McIntyre induced cytopathogenicity by 50%.; format: functional; conditions: Homo sapiens; method in brief: as §2
E6SM [6] = assay: Tested for the minimum cytotoxic concentration required to cause a microscopically detectable alteration of normal cell morphology in human embryonic skin muscle (E6SM) fibroblast cell cultures.; format: functional; method in brief: as §2
HEL [7] = assay: Tested for the cytotoxic concentration, required to reduce cell growth by 50% in human embryonic lung (HEL) cells.; format: functional; method in brief: as §1
HEL [8] = assay: Tested for the inhibitory concentration required to reduce thymidine kinase plus Varicella-Zoster virus (TK+ VZV) strain YS plaque formation by 50%; format: functional, cell-based; conditions: Homo sapiens; method in brief: as §1
E6SM [9] = assay: Tested for the minimum inhibitory concentration required to reduce herpes simplex virus type 1 (HSV-1) strain KOS induced cytopathogenicity by 50%.; format: functional; conditions: Homo sapiens; method in brief: as §2
E6SM [10] = assay: Tested for the minimum inhibitory concentration required to reduce herpes simplex virus type 2 (HSV-2) strain Lyons induced cytopathogenicity by 50%.; format: functional; conditions: Homo sapiens; method in brief: as §2
E6SM [11] = assay: Tested for the minimum inhibitory concentration required to reduce herpes simplex virus type 1 (TK- / TK + HSV-1) strain VMW-1837 induced cytopathogenicity by 50%.; format: functional; conditions: Homo sapiens; method in brief: as §2
E6SM [12] = assay: Tested for the minimum inhibitory concentration required to reduce herpes simplex virus type 1 (HSV-1) strain F induced cytopathogenicity by 50%.; format: functional; conditions: Homo sapiens; method in brief: as §2
HEL [13] = assay: Tested for the inhibitory concentration required to reduce thymidine kinase deficient Varicella-Zoster virus (TK- VZV) strain YS/R plaque formation by 50%.; format: functional, cell-based; conditions: Homo sapiens
HEL [14] = assay: Tested for the inhibitory concentration required to reduce thymidine kinase plus Varicella-Zoster virus (TK+ VZV) strain OKA plaque formation by 50%.; format: functional, cell-based; conditions: Homo sapiens; method in brief: as §1
E6SM [15] = assay: Tested for the minimum inhibitory concentration required to reduce herpes simplex virus type 2 (HSV-2) strain 196 induced cytopathogenicity by 50%.; format: functional; conditions: Homo sapiens; method in brief: as §2
HEL [16] = assay: Tested for the inhibitory concentration required to reduce thymidine kinase deficient Varicella-Zoster virus (TK- VZV) strain 07/1 plaque formation by 50%.; format: functional, cell-based; conditions: Homo sapiens

For `O=c1ccn(C2COC(CO)C(O)C2)c(=O)[nH]1` (stereo unspecified), the IC50 (HEL [1]) was > 40 µg/mL, the IC50 (HEL [2]) was > 40 µg/mL and the MIC (E6SM [3]) was > 400 µg/mL. The MIC (E6SM [4]) was > 400 µg/mL, the MIC (E6SM [5]) was > 400 µg/mL and the MCC (E6SM [6]) was > 400 µg/mL. For the same molecule, the CC50 (HEL [7]) was > 50 µg/mL, the IC50 (HEL [8]) was > 40 µg/mL and the MIC (E6SM [9]) was > 400 µg/mL. For the same molecule, the MIC (E6SM [10]) was > 400 µg/mL, the MIC (E6SM [11]) was > 400 µg/mL and the MIC (E6SM [12]) was > 400 µg/mL. The IC50 (HEL [13]) was > 40 µg/mL, the IC50 (HEL [14]) was > 40 µg/mL and the MIC (E6SM [15]) was > 400 µg/mL. For the same molecule, the IC50 (HEL [16]) was > 40 µg/mL.
